Source: PubChem (several laboratories)
SUMO HTRF inh: inhibitors of human SUMOylation (UBC9); HTRF SUMOylation assay, SAE1/SAE2 + UBC9, in vitro; P63279; 290,000 compounds, 0.36% hits; inhibition, % at 35 µM; in the data active means inhibition above about 50%, passing the limit was not always enough
APOBEC3G inh: inhibitors of human APOBEC3G DNA deaminase; Q9HC16; recombinant A3G, ssDNA deamination FAM/TAMRA fluorescence; inhibition, % at 20 µM; 330,000 compounds, 0.28% hits; AID 493012;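 active means inhibition of at least 40% at 20 µM, with no more than 30% in the related APOBEC3A deaminase screen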
Target sequence (Q9HC16 whole entry, looked up): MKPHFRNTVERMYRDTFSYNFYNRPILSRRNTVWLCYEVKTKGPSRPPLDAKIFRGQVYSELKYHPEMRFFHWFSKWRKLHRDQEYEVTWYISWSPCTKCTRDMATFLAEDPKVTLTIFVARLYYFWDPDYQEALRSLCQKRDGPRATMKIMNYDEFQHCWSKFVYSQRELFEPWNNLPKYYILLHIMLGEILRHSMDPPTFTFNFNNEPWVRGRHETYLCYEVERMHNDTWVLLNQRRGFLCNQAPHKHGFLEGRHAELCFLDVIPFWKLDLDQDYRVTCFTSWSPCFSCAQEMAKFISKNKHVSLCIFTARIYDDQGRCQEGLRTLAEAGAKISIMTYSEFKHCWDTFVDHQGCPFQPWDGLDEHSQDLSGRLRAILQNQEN
PfG6PD inh: PfG6PD (Plasmodium falciparum) enzyme inhibition; PfGluPho enzyme, NADPH resazurin-diaphorase fluorescence; inhibition, % at 20 µM; 350,000 compounds, 0.78% hits; AID 504690;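 active means inhibition reaching at least a set limit at 20 µM in the primary screen, cut at about 59% in these data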
HKDC1 inh: inhibitors of human hexokinase HKDC1. 340,000 compounds, 0.16% hits. inhibition, % at 20 µM. AID 493160. recombinant HKDC1, G6PDH/diaphorase resazurin coupled fluorescence. Q2TB90;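 active means inhibition above about 35% when tested at 20 µM, limit read from the data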
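Incubation: 90 min at room temperature in dark / Material: recombinant HKDC1 (HK5) hexokinase enzyme, produced in-house / Quantity: enzyme 5 µg/mL final / Compound: one dose of 20 µM, 1% DMSO / Reagent: glucose and ATP substrates / Buffer or medium: Tris pH 8.0 buffer with MgCl2, Tween-20, BSA, BME / Technique: resorufin fluorescence at 613 nm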
APOBEC3A inh: human APOBEC3A DNA deaminase inhibition; P31941; AID 493011; inhibition, % at 20 µM; recombinant A3A, FAM/TAMRA ssDNA deamination fluorescence; 330,000 compounds, 0.41% hits;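 active means at least 40% inhibition at 20 µM here, with at most 30% in a related deaminase screen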
PfM18AAP inh-1: PfM18AAP enzyme inhibition; recombinant PfM18AAP, H-Glu-NHMec fluorogenic cleavage; inhibition, % at 7.35 µM; 290,000 compounds, 1.2% hits;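 active means inhibition above the campaign mean inhibition over all tested compounds plus 3 SD, cut at about 28% in these data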
PfM18AAP inh-2: PfM18AAP inhibition, confirmation. inhibition, % at 7.35 µM. shares compounds with PfM18AAP inh-1. AID 2170. 2,400 compounds, 28% hits. recombinant PfM18AAP, H-Glu-NHMec fluorogenic cleavage;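 active means mean inhibition over replicate wells above the hit cutoff set for the earlier primary screen, cut at about 29% in these data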
CTSL1 confirm: Cathepsin L (human) inhibition, confirmation | shares compounds with PfM18AAP inh-1 | purified cathepsin L1, Z-Leu-Arg-MCA fluorescence | inhibition, % at 5.96 µM | 2,400 tested, under 10 active;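 active means average inhibition across replicates above the hit cutoff set in the earlier primary screen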
Large screens that a line does not name were inactive (follow-up assays come after a bar, where shown). Compounds with a hit are over-represented: about 2.4% of the library has one in this group of screens.

Cc1ccc(C(c2sc3ncnn3c2O)N2CCCCC2)cc1 (stereo not given)	PfM18AAP inh-1 47 | PfM18AAP inh-2 inactive | CTSL1 confirm inactive
CCC(C)(C(=O)NC1CCCC1)N(C(=O)c1cnccn1)c1c(C)n(C)n(-c2ccccc2)c1=O (stereo not given)	none
COC(=O)CN(c1ccc(C)cc1)S(=O)(=O)c1ccc(F)cc1	none
O=Cc1ccc(O)c(O)c1	PfM18AAP inh-1 48.1 | PfM18AAP inh-2 30.9 | CTSL1 confirm inactive
O=C(NNc1ccc([N+](=O)[O-])cc1)c1ccco1	PfM18AAP inh-1 69 | PfM18AAP inh-2 45 | CTSL1 confirm inactive
O=C(O)C1CCCCC1C(=O)Nc1ccc(-c2ccccc2)cc1 (stereo not given)	none
O=C(/C=C/c1ccc([N+](=O)[O-])cc1)NCCSc1ccccc1	none
CCNC(=O)c1cccc(S(=O)(=O)N2CCCCCC2)c1	PfM18AAP inh-1 36 | PfM18AAP inh-2 inactive | CTSL1 confirm inactive
COc1ccccc1NC(=O)NNC(=O)c1ccc2ccccc2c1O	PfM18AAP inh-1 33.1 | PfM18AAP inh-2 inactive | CTSL1 confirm inactive
O=C(Nc1ccc2c(c1)OCCO2)NC12CC3CC(CC(C3)C1)C2	none
O=C(/C=C/c1ccccc1)Nn1cnnc1	PfM18AAP inh-1 80.3 | PfM18AAP inh-2 70.0 | CTSL1 confirm inactive
O=C(N/N=C/c1ccc(O)c(O)c1)c1cccc(S(=O)(=O)N2CCCCC2)c1	PfM18AAP inh-1 56 | PfM18AAP inh-2 51 | CTSL1 confirm inactive
Cn1ccnc1C(O)(c1ccccc1)c1nccn1C	none
Cc1nn2c(Nc3ccccc3)c3c(nc2c1-c1ccccc1)CCC3	none
CCOc1ccc2[nH]cc(C(=O)O)c(=O)c2c1	PfM18AAP inh-1 50.8 | PfM18AAP inh-2 inactive | CTSL1 confirm inactive
O=C(COc1ccc(F)cc1)Nc1nc(-c2ccccn2)cs1	none (no result: SUMO HTRF inh, PfM18AAP inh-1)
O=C1NC(Cc2ccccc2)c2nc3cc(F)ccc3c(=O)n2-c2cc(Cl)ccc21 (stereo not given)	none (no result: SUMO HTRF inh, PfG6PD inh, HKDC1 inh, PfM18AAP inh-1)
COc1ccccc1-n1c(SC)nc2c(sc(=S)n2-c2ccccc2)c1=O	none
CCN(CC#CCC(O)(c1ccccc1)c1ccccc1)C(C)C	none
CCN1/C(=C/C(C)=O)Sc2ccc(OC)cc21	none
CCOC(=O)N1CCN(C(=O)CN(c2ccc(Cl)c(C(F)(F)F)c2)S(C)(=O)=O)CC1	none
O=C(/C(=N/N=C/c1ccc(O)c(O)c1)c1ccccc1)c1ccccc1	PfM18AAP inh-1 47.6 | PfM18AAP inh-2 29.9 | CTSL1 confirm inactive
C/C(CC(=O)Nc1ccc2ccccc2c1)=N\NC(=O)c1ccc(O)c(O)c1	PfM18AAP inh-1 68.5 | PfM18AAP inh-2 50.4 | CTSL1 confirm inactive
O=C(NC(=S)Nn1cnnc1)c1ccccc1Br	PfM18AAP inh-1 79.3 | PfM18AAP inh-2 78.2 | CTSL1 confirm inactive
COc1ccc(S(=O)(=O)NNc2nc(C)cc(C)n2)cc1[N+](=O)[O-]	PfM18AAP inh-1 62 | PfM18AAP inh-2 39 | CTSL1 confirm inactive
CN(C)C(=O)N1CCCC(C(=O)NCc2ccccc2Cl)C1 (stereo not given)	none
CC(NC(=O)/C(C#N)=C/c1ccco1)c1ccccc1 (stereo not given)	none
NC(=O)/C(=C\c1ccco1)NC(=O)c1ccco1	none (no result: SUMO HTRF inh, APOBEC3G inh, HKDC1 inh, APOBEC3A inh, PfM18AAP inh-1)
O=C(NCc1ccccc1)N1CCCC1	none
Cc1ccc(C(=O)N2CCCCC2)cc1NC1=C(Cl)C(=O)N(Cc2ccccc2)C1=O	none (no result: SUMO HTRF inh, PfM18AAP inh-1)
CC(=O)Oc1ccc(C(=O)O)cc1OC(C)=O	PfM18AAP inh-1 70.2 | PfM18AAP inh-2 50.4 | CTSL1 confirm inactive
